Activity calls are given as the source filed them. The calls are words filed in the database; no cut-off is given here.
Tests used:
[1] = target: 5-hydroxytryptamine receptor 4 (Cavia porcellus) (UniProt O70528); assay: Displacement of [3H]GR113808 from 5HT4R in guinea pig striatal membranes at 10 nM; assay type: cell membranes; conditions: Striatum, Membrane
Method in brief: (§1)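 Native 5-HT4R in male guinea pig striatal membranes (HEPES 50 mM pH 7.4); 600 µg membrane incubated in duplicate with [3H]GR 113808 at 0.1 nM final, 37 °C, 30 min; filtration on PEI-soaked GF/B filters, cold buffer washes.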

[2] = target: 5-hydroxytryptamine receptor 4 (Cavia porcellus) (UniProt O70528); assay: Displacement of [3H]GR113808 from 5HT4R in guinea pig striatal membranes at 1 uM; assay type: cell membranes; conditions: Striatum, Membrane; method in brief: as §1
[3] = target: T1, 5-hydroxytryptamine receptor 1A (Homo sapiens, UniProt P08908); assay: Binding affinity to human 5HT1A by Cerep protocol based assay
T1 sequence (P08908 whole entry): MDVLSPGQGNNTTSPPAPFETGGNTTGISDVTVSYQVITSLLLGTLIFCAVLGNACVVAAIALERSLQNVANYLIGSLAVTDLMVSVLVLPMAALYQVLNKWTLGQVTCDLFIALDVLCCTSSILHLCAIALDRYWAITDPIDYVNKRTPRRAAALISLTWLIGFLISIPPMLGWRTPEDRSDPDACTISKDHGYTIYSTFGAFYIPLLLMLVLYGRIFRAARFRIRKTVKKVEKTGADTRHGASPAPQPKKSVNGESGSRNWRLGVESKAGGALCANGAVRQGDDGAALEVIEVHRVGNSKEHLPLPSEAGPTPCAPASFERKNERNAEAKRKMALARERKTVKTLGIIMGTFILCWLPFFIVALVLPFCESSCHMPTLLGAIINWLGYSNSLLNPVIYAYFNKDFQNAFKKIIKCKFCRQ

[4] = target: 5-hydroxytryptamine receptor 2A (Homo sapiens, UniProt P28223); assay: Binding affinity to human 5HT2A by Cerep protocol based assay
[5] = target: 5-hydroxytryptamine receptor 5A (Homo sapiens, UniProt P47898); assay: Binding affinity to human 5HT5A by Cerep protocol based assay
Mus musculus [6] = assay: In-vivo displacement of [125I]SB 207710 from 5HT4R in mouse brain hemispheres at 50 ug/kg, iv by autoradiography; assay type: functional, organism-based
Method in brief: (§2)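 One mouse dosed intravenously with saline carrying competitor at 50 µg/kg together with 30 µCi [125I]1 (146 Ci/mmol). CO2 sacrifice; 20 µm cryosections taken from 5-HT4R-rich regions (striatum, accumbens nucleus, olfactory tubercles), exposed overnight on phosphorimaging plates and scanned.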

[7] = target: 5-hydroxytryptamine receptor 1B (Homo sapiens, UniProt P28222); assay: Binding affinity to human 5HT1B by Cerep protocol based assay
[8] = target: 5-hydroxytryptamine receptor 2B (Homo sapiens, UniProt P41595); assay: Binding affinity to human 5HT2B by Cerep protocol based assay
[9] = target: T2, 5-hydroxytryptamine receptor 2C (Homo sapiens, UniProt P28335); assay: Binding affinity to human 5HT2C by Cerep protocol based assay
T2 sequence (P28335 whole entry): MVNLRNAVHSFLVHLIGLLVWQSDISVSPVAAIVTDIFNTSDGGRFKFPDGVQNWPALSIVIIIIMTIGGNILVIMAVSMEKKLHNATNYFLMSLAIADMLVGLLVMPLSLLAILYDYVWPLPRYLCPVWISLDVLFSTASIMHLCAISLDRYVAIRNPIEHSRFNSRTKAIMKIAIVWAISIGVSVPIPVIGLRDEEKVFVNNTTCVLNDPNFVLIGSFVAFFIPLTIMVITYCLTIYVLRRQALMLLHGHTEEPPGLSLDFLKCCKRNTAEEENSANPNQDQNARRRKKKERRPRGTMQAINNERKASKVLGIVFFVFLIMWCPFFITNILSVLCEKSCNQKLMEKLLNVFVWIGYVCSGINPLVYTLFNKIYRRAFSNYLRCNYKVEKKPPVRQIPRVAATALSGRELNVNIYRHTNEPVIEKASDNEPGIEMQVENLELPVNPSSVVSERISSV

[10] = target: T3, 5-hydroxytryptamine receptor 4 (Homo sapiens, UniProt Q13639); assay: Displacement of radioligand from human 5HT4R by Cerep protocol based assay
[11] = target: 5-hydroxytryptamine receptor 1D (Homo sapiens, UniProt P28221); assay: Binding affinity to human 5HT1D by Cerep protocol based assay
[12] = target: T4, 5-hydroxytryptamine receptor 3A (Homo sapiens, UniProt P46098); assay: Binding affinity to human 5HT3 by Cerep protocol based assay
T4 sequence (P46098 whole entry): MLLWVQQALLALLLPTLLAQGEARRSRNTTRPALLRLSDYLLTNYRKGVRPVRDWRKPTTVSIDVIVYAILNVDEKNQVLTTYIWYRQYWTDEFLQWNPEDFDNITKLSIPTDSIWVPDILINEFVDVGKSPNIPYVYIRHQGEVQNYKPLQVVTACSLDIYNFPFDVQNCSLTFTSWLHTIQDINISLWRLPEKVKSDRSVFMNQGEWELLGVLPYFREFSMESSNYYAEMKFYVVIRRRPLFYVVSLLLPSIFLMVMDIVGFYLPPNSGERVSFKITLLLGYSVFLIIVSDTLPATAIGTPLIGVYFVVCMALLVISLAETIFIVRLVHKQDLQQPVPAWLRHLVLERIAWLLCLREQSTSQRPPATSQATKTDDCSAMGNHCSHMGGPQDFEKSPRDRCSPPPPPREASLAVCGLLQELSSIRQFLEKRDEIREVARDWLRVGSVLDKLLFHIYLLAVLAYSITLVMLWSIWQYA

Mus musculus [13] = assay: In-vivo displacement of [125I]SB 207710 from 5HT4R in mouse olfactory tubercles at 50 ug/kg, iv by autoradiography; assay type: functional, organism-based; conditions: Olfactory tubercle; method in brief: as §2
[14] = target: 5-hydroxytryptamine receptor 4 (Cavia porcellus, UniProt O70528); assay: Displacement of [3H]GR113808 from 5HT4R in guinea pig striatal membranes; assay type: cell membranes, Striatum, Membrane
[15] = target: 5-hydroxytryptamine receptor 4 (Rattus norvegicus) (UniProt Q62758); assay: Displacement of [125I]SB 207710 from 5HT4R in rat brain cortex at 10 pM incubated for 30 mins by autoradiography; assay type: tissue-based
Method in brief: (§3)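 Frozen rat brain coronal sections (striatum/accumbens level) preincubated 5 min in 50 mM Tris-HCl pH 7.4, then incubated 30 min at room temperature with 100 pM [125I]1 plus competitor (1, 10, 100, 1000 pM). Three 5-min ice-cold buffer washes and a water dip, then drying; phosphorimaging after overnight exposure.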

[16] = target: 5-hydroxytryptamine receptor 7 (Homo sapiens, UniProt P34969); assay: Binding affinity to human 5HT7 by Cerep protocol based assay
[17] = target: 5-hydroxytryptamine receptor 4 (Rattus norvegicus) (UniProt Q62758); assay: Displacement of [125I]SB 207710 from 5HT4R in rat brain cortex at 1 nM incubated for 30 mins by autoradiography; assay type: tissue-based; method in brief: as §3
[18] = target: 5-hydroxytryptamine receptor 6 (Homo sapiens, UniProt P50406); assay: Binding affinity to human 5HT6 by Cerep protocol based assay
[19] = target: T3, 5-hydroxytryptamine receptor 4
[20] = target: T3, 5-hydroxytryptamine receptor 4; assay: Displacement of [3H]GR113808 from human recombinant 5HT4R expressed in HEK293T cells; assay type: cell-based, HEK-293T
[21] = target: 5-hydroxytryptamine receptor 1E (Homo sapiens, UniProt P28566); assay: Binding affinity to human 5HT1E by Cerep protocol based assay
[22] = target: T3, 5-hydroxytryptamine receptor 4; remark: listed apart in the source

5-hydroxytryptamine receptor 1B, sequence (P28222 whole entry): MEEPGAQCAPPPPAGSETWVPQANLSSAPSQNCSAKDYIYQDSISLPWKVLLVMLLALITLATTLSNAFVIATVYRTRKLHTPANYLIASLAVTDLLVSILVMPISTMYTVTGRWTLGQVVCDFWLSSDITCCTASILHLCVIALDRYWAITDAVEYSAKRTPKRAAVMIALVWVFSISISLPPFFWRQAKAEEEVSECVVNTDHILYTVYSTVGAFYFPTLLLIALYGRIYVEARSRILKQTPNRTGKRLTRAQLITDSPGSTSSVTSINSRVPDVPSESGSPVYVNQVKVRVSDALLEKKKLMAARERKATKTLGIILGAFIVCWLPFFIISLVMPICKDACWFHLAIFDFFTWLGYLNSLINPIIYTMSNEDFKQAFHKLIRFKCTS
5-hydroxytryptamine receptor 2A, sequence (P28223 whole entry): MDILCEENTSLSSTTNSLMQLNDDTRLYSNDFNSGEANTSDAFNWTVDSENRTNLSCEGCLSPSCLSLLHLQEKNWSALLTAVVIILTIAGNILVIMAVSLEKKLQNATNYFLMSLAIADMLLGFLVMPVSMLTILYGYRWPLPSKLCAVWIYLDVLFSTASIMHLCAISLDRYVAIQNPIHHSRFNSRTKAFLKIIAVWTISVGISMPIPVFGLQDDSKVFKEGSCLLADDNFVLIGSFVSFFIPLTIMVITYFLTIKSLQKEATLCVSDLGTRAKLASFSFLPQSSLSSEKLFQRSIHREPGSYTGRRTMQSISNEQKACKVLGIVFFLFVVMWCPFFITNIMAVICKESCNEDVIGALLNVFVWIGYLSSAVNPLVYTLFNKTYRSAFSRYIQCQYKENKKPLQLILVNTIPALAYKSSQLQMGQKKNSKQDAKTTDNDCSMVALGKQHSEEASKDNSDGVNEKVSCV
5-hydroxytryptamine receptor 6, sequence (P50406 whole entry): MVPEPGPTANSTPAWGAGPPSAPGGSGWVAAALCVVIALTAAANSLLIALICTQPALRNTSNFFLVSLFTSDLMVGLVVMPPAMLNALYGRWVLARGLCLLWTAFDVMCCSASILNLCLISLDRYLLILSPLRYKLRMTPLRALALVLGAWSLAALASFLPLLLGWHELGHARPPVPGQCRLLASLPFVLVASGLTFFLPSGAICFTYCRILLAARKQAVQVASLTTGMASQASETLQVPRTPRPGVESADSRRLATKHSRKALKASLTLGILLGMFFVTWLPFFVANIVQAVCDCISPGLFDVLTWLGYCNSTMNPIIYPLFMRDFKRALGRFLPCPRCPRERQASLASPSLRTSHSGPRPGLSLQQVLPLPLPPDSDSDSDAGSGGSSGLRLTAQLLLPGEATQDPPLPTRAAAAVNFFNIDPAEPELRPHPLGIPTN
5-hydroxytryptamine receptor 1D, sequence (P28221 whole entry): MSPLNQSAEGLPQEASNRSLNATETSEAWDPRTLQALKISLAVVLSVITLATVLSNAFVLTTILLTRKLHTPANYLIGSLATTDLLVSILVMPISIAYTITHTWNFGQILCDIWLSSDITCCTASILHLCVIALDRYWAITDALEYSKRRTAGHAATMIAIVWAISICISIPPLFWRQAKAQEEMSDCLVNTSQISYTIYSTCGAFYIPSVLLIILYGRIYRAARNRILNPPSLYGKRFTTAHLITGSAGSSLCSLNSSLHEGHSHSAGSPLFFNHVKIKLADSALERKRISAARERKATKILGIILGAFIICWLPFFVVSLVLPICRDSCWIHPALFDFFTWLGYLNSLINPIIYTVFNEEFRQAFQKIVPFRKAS
5-hydroxytryptamine receptor 2B, sequence (P41595 whole entry): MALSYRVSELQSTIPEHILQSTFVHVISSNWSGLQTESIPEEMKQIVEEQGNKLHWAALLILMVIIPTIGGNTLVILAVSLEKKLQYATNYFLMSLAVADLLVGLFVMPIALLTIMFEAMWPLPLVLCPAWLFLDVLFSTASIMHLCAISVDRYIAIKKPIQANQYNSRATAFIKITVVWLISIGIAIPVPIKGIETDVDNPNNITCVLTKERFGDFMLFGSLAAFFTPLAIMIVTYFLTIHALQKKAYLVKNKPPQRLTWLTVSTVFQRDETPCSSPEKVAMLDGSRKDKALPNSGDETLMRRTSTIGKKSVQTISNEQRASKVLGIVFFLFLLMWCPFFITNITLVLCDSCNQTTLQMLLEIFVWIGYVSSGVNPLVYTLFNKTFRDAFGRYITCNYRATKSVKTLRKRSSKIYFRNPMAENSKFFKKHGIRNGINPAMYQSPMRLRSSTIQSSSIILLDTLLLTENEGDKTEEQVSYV
5-hydroxytryptamine receptor 1E, sequence (P28566 whole entry): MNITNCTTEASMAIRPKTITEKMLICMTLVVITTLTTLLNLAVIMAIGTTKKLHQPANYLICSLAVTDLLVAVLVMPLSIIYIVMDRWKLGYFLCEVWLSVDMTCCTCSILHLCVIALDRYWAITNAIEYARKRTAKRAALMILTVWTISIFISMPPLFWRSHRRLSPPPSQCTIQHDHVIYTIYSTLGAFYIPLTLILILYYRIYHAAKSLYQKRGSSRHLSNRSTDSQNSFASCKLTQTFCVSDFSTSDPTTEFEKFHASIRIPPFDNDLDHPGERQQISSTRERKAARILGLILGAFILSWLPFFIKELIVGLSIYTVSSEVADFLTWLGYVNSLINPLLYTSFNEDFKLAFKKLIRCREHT
5-hydroxytryptamine receptor 5A, sequence (P47898 whole entry): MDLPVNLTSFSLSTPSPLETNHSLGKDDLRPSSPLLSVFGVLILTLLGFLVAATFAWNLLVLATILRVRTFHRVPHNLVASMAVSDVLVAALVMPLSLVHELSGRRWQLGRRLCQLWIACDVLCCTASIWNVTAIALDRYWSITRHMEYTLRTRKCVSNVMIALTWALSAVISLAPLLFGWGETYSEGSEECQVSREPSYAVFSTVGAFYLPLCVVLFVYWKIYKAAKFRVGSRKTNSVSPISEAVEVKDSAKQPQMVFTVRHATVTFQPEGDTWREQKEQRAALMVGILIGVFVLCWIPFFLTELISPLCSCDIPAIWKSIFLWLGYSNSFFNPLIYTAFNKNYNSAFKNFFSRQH
5-hydroxytryptamine receptor 7, sequence (P34969 whole entry): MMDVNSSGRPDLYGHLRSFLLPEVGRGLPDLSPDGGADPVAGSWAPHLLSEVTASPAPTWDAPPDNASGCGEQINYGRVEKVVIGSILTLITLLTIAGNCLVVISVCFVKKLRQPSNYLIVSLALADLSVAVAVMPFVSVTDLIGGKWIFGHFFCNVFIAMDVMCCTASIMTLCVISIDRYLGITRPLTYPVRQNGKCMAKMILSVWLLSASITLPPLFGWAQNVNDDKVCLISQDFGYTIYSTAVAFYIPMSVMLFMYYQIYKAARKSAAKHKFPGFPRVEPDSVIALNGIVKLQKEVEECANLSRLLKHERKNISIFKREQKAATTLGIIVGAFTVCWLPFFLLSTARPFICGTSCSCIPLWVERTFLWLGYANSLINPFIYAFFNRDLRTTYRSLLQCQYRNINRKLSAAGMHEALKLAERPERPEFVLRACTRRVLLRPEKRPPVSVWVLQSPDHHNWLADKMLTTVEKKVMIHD
T3 sequence (Q13639 whole entry): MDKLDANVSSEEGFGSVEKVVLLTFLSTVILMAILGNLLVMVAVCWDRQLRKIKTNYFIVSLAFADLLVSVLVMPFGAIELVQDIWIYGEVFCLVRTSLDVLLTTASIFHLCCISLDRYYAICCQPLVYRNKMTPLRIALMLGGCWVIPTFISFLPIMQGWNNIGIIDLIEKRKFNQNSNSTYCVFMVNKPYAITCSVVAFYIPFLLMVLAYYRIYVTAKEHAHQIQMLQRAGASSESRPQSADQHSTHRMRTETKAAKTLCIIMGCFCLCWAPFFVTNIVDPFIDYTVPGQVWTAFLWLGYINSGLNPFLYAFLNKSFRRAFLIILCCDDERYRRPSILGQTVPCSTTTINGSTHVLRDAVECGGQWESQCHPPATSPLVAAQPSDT
5-hydroxytryptamine receptor 4 (Cavia porcellus), sequence (O70528 whole entry): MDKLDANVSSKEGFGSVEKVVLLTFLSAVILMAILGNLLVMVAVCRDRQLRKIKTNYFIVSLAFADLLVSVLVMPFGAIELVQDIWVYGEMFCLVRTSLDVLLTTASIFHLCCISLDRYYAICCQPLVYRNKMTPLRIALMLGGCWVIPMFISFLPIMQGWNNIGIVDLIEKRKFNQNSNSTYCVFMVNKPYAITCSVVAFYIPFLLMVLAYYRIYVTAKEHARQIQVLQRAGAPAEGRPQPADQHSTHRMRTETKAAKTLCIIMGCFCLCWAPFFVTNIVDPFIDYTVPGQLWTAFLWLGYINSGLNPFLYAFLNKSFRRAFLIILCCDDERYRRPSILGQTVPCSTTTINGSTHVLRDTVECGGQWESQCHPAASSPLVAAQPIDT
5-hydroxytryptamine receptor 4 (Cavia porcellus, UniProt O70528), sequence (O70528 whole entry): as above
5-hydroxytryptamine receptor 4 (Rattus norvegicus), sequence (Q62758 whole entry): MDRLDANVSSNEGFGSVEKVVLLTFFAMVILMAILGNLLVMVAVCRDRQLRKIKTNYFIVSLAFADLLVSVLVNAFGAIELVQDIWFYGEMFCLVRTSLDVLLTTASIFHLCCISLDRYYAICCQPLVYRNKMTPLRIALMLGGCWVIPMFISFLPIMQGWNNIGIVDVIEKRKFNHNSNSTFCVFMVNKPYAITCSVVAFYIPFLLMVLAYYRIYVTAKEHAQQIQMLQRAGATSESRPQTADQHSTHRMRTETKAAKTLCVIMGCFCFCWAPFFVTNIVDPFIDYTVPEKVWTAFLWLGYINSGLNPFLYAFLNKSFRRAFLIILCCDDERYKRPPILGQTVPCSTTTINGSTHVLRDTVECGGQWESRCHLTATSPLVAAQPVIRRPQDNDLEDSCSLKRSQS

CCCN1CCC(COc2nc3cc(Cl)ccc3c3ccccc23)CC1
inhibition [1]: 0%
inhibition [2]: 85%

CCCN1CCC(COc2nc3c(I)cccc3c3ncccc23)CC1
Ki [3]: 5630 nM
Ki [4]: 1820 nM

Fc1cccc2c1nc(OCC1CCN(CCCc3ccc(I)cc3)CC1)c1cccnc12
Ki [5]: 1700 nM
Ki [3]: 680 nM
Activity (Mus musculus [6]): Active
inhibition [1]: 94%
Ki [7]: > 10000 nM
inhibition [2]: 100%
Ki [8]: 340 nM
Ki [9]: 400 nM
Ki [10]: 0.23 nM
Ki [11]: > 10000 nM
Ki [12]: 410 nM
Ki [4]: 810 nM
Activity (Mus musculus [13]): Active
Ki [14]: 2.5 nM
Activity [15]: Active
Ki [16]: 150 nM
Activity [17]: Active
Ki [18]: > 10000 nM

CCCN1CCC(COc2nc3ccccc3c3ccc(F)cc23)CC1
inhibition [1]: 4%
inhibition [2]: 90%
Ki [14]: 154 nM

CCCN1CCC(COc2nc3ccc(Cl)cc3c3ccccc23)CC1
inhibition [1]: 0%
inhibition [2]: 27%

CCCN1CCC(COc2nc3ccccc3c3cc(F)ccc23)CC1
Ki [14]: 209 nM

CCCN1CCC(COc2nc3ccccc3c3ccc([N+](=O)[O-])cc23)CC1
inhibition [1]: 0%
inhibition [2]: 54%

CCCN1CCC(COc2nc3c(Cl)cccc3c3ccccc23)CC1
inhibition [1]: 24%
EC50 [19]: 251 nM
inhibition [2]: 100%
Ki [20]: 5 nM
Ki [14]: 21.9 nM

CCCN1CCC(COc2nc3c(OC)cccc3c3ccccc23)CC1
Ki [5]: > 10000 nM
Ki [3]: > 10000 nM
Ki [21]: > 10000 nM
inhibition [1]: 22%
Ki [7]: > 10000 nM
EC50 [19]: 79.4 nM
inhibition [2]: 100%
Ki [8]: 29.3 nM
Ki [9]: > 10000 nM
Ki [11]: 2570 nM
Ki [12]: > 10000 nM
Ki [20]: 17 nM
Ki [4]: 5960 nM
Ki [14]: 35 nM
Ki [16]: 3470 nM
Ki [18]: > 10000 nM

Ic1ccc(CCCN2CCC(COc3nc4ccccc4c4ccccc34)CC2)cc1
inhibition [1]: 3%
inhibition [2]: 100%
Ki [14]: 115 nM

CCCN1CCC(COc2nc3ccccc3c3cc(C)ccc23)CC1
inhibition [1]: 0%
inhibition [2]: 28%

CCCN1CCC(COc2nc3ccccc3c3ccccc23)CC1
Ki [14]: 51.5 nM

CCCN1CCC(COc2nc3ccc(OC)cc3c3ccccc23)CC1
Ki [14]: 233 nM

CCCN1CCC(COc2nc3ccccc3c3cccc(F)c23)CC1
Ki [14]: 21.6 nM

CCCN1CCC(COc2nc3cc(F)ccc3c3ccccc23)CC1
Ki [20]: 33 nM
Ki [14]: 101 nM

CCCN1CCC(COc2nc3ccccc3c3cnccc23)CC1
inhibition [1]: 50%
inhibition [2]: 100%
Ki [20]: 403 nM
Ki [14]: 22.8 nM

CCCN1CCC(COc2nc3c(I)cccc3c3ccccc23)CC1
Ki [5]: 5810 nM
Ki [3]: > 10000 nM
Ki [21]: > 10000 nM
inhibition [1]: 0%
Ki [7]: > 10000 nM
inhibition [2]: 100%
Ki [8]: 162 nM
Ki [9]: 772 nM
Ki [10]: 1.2 nM
Ki [11]: > 10000 nM
Ki [12]: 1310 nM
Ki [4]: 1020 nM
Ki [14]: 13.5 nM
Ki [16]: 153 nM
Ki [18]: > 10000 nM

CCCN1CCC(COc2nc3ccc(C)cc3c3ccccc23)CC1
Ki [14]: 246 nM

CCCN1CCC(COc2nc3ccccc3c3ncccc23)CC1
Ki [5]: > 10000 nM
Ki [3]: > 10000 nM
Ki [21]: > 10000 nM
inhibition [1]: 64%
Ki [7]: > 10000 nM
EC50 [19]: 10 nM
inhibition [2]: 96%
Ki [8]: 627 nM
Ki [9]: 2790 nM
Ki [11]: > 10000 nM
Ki [12]: 680 nM
Ki [20]: 7.5 nM
Ki [4]: > 10000 nM
Ki [14]: 13.1 nM
Ki [16]: > 10000 nM
Ki [18]: > 10000 nM

CCCN1CCC(COc2nc3ccccc3c3ccc(OC)cc23)CC1
inhibition [1]: 0%
inhibition [2]: 85%

CCCN1CCC(COc2nc3cc(OC)ccc3c3ccccc23)CC1
Ki [14]: 1900 nM

CCCN1CCC(COc2nc3c(C)cccc3c3ccccc23)CC1
inhibition [1]: 0%
inhibition [2]: 100%
Ki [14]: 100 nM

CCCN1CCC(COc2nc3ccc(F)cc3c3ccccc23)CC1
inhibition [1]: 0%
inhibition [2]: 47%

CCCN1CCC(COc2nc3cc(C)ccc3c3ccccc23)CC1
Ki [14]: 691 nM

CCCN1CCC(COc2nc3c(F)cccc3c3ncccc23)CC1
inhibition [1]: 98%
inhibition [2]: 100%
Ki [10]: 0.04 nM
pKb [22]: 10.6
Ki [14]: 2.2 nM
